Results pooled from the literature.
Compare with care: the assays were run in different laboratories.
Observed: cell growth or viability

Compound | cell line | test | setting | IC50 [µM]
c1ccc(-c2cc(CNc3cccc4cccnc34)on2)cc1 | LN-229 | MTS | 72 h | 33.7
CC(=NNC(=O)c1cc(-c2ccccc2)n(-c2ccc(S(N)(=O)=O)cc2)n1)c1ccc(C)cc1 | PaCa-2 | fluorescence | 48 h | 11.5
FC(F)(F)c1cc(OCc2cc(-c3ccc(Cl)cc3Cl)no2)c2ccccc2n1 | LN-229 | MTS | 72 h | > 100
COC(=O)c1cc(C(C)=NNc2nc(-c3cccc4cc[nH]c34)cs2)ccc1O | T47D | MTT | 96 h | 20.8
COc1cc2[nH]cc(C(=O)C(C#N)=Cc3cn(Cc4ccc(Cl)cc4)c4ccccc34)c2cc1OC | MIA PaCa-2 | MTT | 48 h | > 40
Cc1ncsc1-c1ccc([C@H](CC(=O)NCCCCNC(=O)c2nc(N3CCc4cccc(C(=O)Nc5nc6ccccc6s5)c4C3)ccc2-c2cnn(CC34CC5CC(CC(C5)C3)C4)c2C)NC(=O)[C@@H]2C[C@@H](O)CN2C(=O)[C@@H](NC(=O)C2(C#N)CC2)C(C)(C)C)cc1 | MOLT-4 | MTS | 48 h | 0.0313
Nc1ccccc1NC(=O)c1ccc(Cn2cnc3c(Nc4ccc(Br)cc4F)ncnc32)cc1 | Jurkat | MTT | 72 h | 4.73
O=C(CSc1nc2ccccc2s1)N/N=C/c1ccc(OCC(=O)Nc2ccc([N+](=O)[O-])cc2)cc1 | MOLT-4 | MTS | 72 h | > 100
Cc1c(-c2ccc(N3CCc4cccc(C(=O)Nc5nc6ccccc6s5)c4C3)nc2C(=O)NCCOCCOCCOCCO)cnn1CC12CC3CC(CC(C3)C1)C2 | MOLT-4 | MTS | 48 h | 0.0169
O=C(CSc1nc2ccccc2s1)N/N=C/c1ccc(OCC(=O)Nc2cccc(Br)c2)cc1 | LN-229 | MTS | 72 h | 65.5
CN1C(=O)C(=O)c2cc3c(c4c2c1cc1ccccc14)OCO3 | T47D | MTT | 75 h | 61
CN1CCC(NC2CCc3[nH]c4c(C(N)=O)ccc(-c5ccccc5Cl)c4c3C2)CC1 (stereo not drawn) | Jurkat | – | 96 h | 0.0193
Cn1nnc2c(C(N)=O)ncn2c1=O | LN-229 | MTT | – | 6000
NS(=O)(=O)c1ccc(-n2nc(C(=O)NN=Cc3cccnc3)cc2-c2ccccc2)cc1 | PaCa-2 | fluorescence | 48 h | 27.8
COc1cc2[nH]cc(C(=O)C(C#N)=Cc3cn(C)c4ccccc34)c2cc1OC | MIA PaCa-2 | MTT | 48 h | 15.6
Nc1nnc(-c2ccccc2O)cc1N1CC2CCC(C1)N2c1ccnc(F)c1 | LNCaP | ATP luminescence | 7 days | > 1
N/C(=N\O)c1ccc(-c2cc(CNc3cccc4cccnc34)on2)cc1 | LN-229 | MTS | 72 h | 15.6
NS(=O)(=O)c1ccc(-n2nc(C(=O)NN3C(=O)c4ccccc4C3=O)cc2-c2ccccc2)cc1 | PaCa-2 | fluorescence | 48 h | 35.4
O=C(CSc1nc2ccccc2s1)N/N=C/c1ccc(OCC(=O)Nc2ccc(Br)cc2)cc1 | LN-229 | MTS | 72 h | 27.8
O=c1cc(OCc2cc(-c3ccc(Cl)cc3Cl)no2)c2ccccc2o1 | LN-229 | MTS | 72 h | > 100
COc1ccc2c(C(=O)C(C#N)=Cc3cn(Cc4ccc(Cl)cc4)c4ccccc34)c[nH]c2c1 | MIA PaCa-2 | MTT | 48 h | 7.9
COc1cc([C@@H]2c3cc4c(cc3[C@@H](O[C@@H]3O[C@@H]5CO[C@@H](C)O[C@H]5[C@H](O)[C@H]3O)[C@H]3COC(=O)[C@H]23)OCO4)cc(OC)c1O | DU-145 | MTT | – | 0.5
COc1ccc(C=C(C#N)C(=O)c2c[nH]c3ccccc23)cc1 | MIA PaCa-2 | MTT | 48 h | 15.4
O=C(CSc1nc2ccccc2s1)N/N=C/c1ccc(OCC(=O)Nc2cccc(Cl)c2)cc1 | MOLT-4 | MTS | 72 h | 7.7

Compound | cell line | test | setting | IC50 [µM]
CN(C)c1ccc(Nc2nc(-c3ccncc3)nc3c2CC(N)CC3)cc1 (stereo not drawn) | DU-145 | MTT | – | 11.5
CCn1cc(/C=C(\C#N)C(=O)c2c[nH]c3ccccc23)c2ccccc21 | MIA PaCa-2 | MTT | 48 h | > 40
Cc1c(-c2ccc(N3CCc4cccc(C(=O)Nc5nc6ccccc6s5)c4C3)nc2C(=O)O)cnn1CC12CC3CC(C1)CC(C(=O)NCCCCCCCCCCNc1cccc4c1C(=O)N(C1CCC(=O)NC1=O)C4=O)(C3)C2 (stereo not drawn) | MOLT-4 | MTS | 48 h | 0.021
COc1cc([C@@H]2c3cc4c(cc3[C@@H](O[C@@H]3O[C@@H]5CO[C@@H](C)O[C@H]5[C@H](O)[C@H]3O)[C@H]3COC(=O)[C@H]23)OCO4)cc(OC)c1O | LN-229 | MTS | 72 h | 0.02
Cc1c(-c2ccc(N3CCc4cccc(C(=O)Nc5nc6ccccc6s5)c4C3)nc2C(=O)NCCCCNc2cccc3c2C(=O)N(C2CCC(=O)NC2=O)C3=O)cnn1CC12CC3CC(CC(C3)C1)C2 (stereo not drawn) | MOLT-4 | MTS | 48 h | 0.126
COc1cc(C=NNC(=O)c2cc(-c3ccccc3)n(-c3ccc(S(N)(=O)=O)cc3)n2)cc(OC)c1OC | PaCa-2 | fluorescence | 48 h | 22
O=C(CSc1nc2ccccc2s1)N/N=C/c1ccc(OCC(=O)Nc2cccc([N+](=O)[O-])c2)cc1 | LN-229 | MTS | 72 h | 24.2
Cc1c(-c2ccc(N3CCc4cccc(C(=O)Nc5nc6ccccc6s5)c4C3)nc2C(=O)NCCOCCNc2cccc3c2C(=O)N(C2CCC(=O)NC2=O)C3=O)cnn1CC12CC3CC(CC(C3)C1)C2 (stereo not drawn) | MOLT-4 | MTS | 48 h | 0.0214
COC[C@H](NC(=O)c1ccn(S(C)(=O)=O)c1)C(=O)Nc1nc(-c2cccc(N3C[C@@H](C)O[C@@H](C)C3)n2)cs1 | LNCaP | ATP luminescence | 7 days | 0.008
Cc1ncsc1-c1ccc([C@H](C)NC(=O)[C@@H]2C[C@@H](O)CN2C(=O)[C@@H](NC(=O)CCCCCCCS(=O)(=O)NC(=O)c2nc(N3CCc4cccc(C(=O)Nc5nc6ccccc6s5)c4C3)ccc2-c2cnn(CC34CC5CC(CC(C5)C3)C4)c2C)C(C)(C)C)cc1 | MOLT-4 | MTS | 48 h | 0.0037
Nc1ccccc1NC(=O)c1ccc(Cn2cnc3c(Nc4ccc(Cl)cc4)ncnc32)cc1 | Jurkat | MTT | 72 h | 13.5
CN(C)C(=O)c1cc2cnc(Nc3ccc(-c4ccc5c(=O)cc(N6CCOCC6)oc5c4)cc3)nc2n1C1CCCC1 | NGP | ATP luminescence | 72 h | 0.21
NS(=O)(=O)c1ccc(-n2nc(-c3nnc(S)o3)cc2-c2ccccc2)cc1 | PaCa-2 | fluorescence | 48 h | 34.2
COc1ccc(Nc2ncnc3c2ncn3Cc2ccc(C(=O)Nc3ccccc3N)cc2)cc1 | Jurkat | MTT | 72 h | 9.74
N#Cc1ccc(-c2cc(COc3cc(=O)oc4ccccc34)on2)cc1 | LN-229 | MTS | 72 h | > 100
O=C(NO)c1ccc(Cn2cnc3c(Nc4ccc(Br)cc4F)ncnc32)cc1 | MOLT-4 | MTT | 72 h | 0.53
Cc1nc(Nc2ncc(C(=O)Nc3c(C)cccc3Cl)s2)cc(N2CC[C@H](O)C2)n1 | SU-DHL-2 | ATP luminescence | 72 h | > 10
O=C(NO)c1ccc(Cn2cnc3c(Nc4cccc([N+](=O)[O-])c4)ncnc32)cc1 | MOLT-4 | MTT | 72 h | 0.92
CCOc1ccc2[nH]cc(C(=O)C(C#N)=Cc3cn(CC)c4ccccc34)c2c1 | MIA PaCa-2 | MTT | 48 h | 5.8
c1ccc(-c2cc(CNc3cccc4cccnc34)on2)nc1 | LN-229 | MTS | 72 h | 22.8
Cc1ncsc1-c1ccc([C@H](CC(=O)NCCCCCCNC(=O)c2nc(N3CCc4cccc(C(=O)Nc5nc6ccccc6s5)c4C3)ccc2-c2cnn(CC34CC5CC(CC(C5)C3)C4)c2C)NC(=O)[C@@H]2C[C@@H](O)CN2C(=O)[C@@H](NC(=O)C2(C#N)CC2)C(C)(C)C)cc1 | MOLT-4 | MTS | 48 h | 0.117
FC(F)(F)c1ccc(-c2cc(COc3cc(C(F)(F)F)nc4ccccc34)on2)cc1 | LN-229 | MTS | 72 h | > 100
COc1ccc(Nc2ncnc3c2ncn3Cc2ccc(C(=O)NO)cc2)cc1 | Jurkat | MTT | 72 h | 0.7
CCNC(=O)c1nc(N2CCc3cccc(C(=O)Nc4nc5ccccc5s4)c3C2)ccc1-c1cnn(CC23CC4CC(CC(C4)C2)C3)c1C | MOLT-4 | MTS | 48 h | 0.481
